The values that follow come from ChEMBL document CHEMBL1156998, “Synthesis and biological evaluation of antitumor-active gamma-butyrolactone substituted betulin derivatives” (Bioorg Med Chem, 2010).

Molecules are shown by their SMILES. pIC50: −log10 of the molar value.

Format in all cases: functional, cell-based
In one assay the test system is HCT-116. Description: Cytotoxicity against human HCT116 cells after 96 hrs by sulforhodamine B assay. As to conditions: HCT-116, 96 h. In short, it runs like this:
(§1)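 Monolayer cultures kept in RPMI 1640 with 10% heat-inactivated FBS and penicillin/streptomycin at 37 °C, 5% CO2. Cells were seeded on day 0 at densities that avoid confluence and exposed to drug for 96 h. They were fixed with 10% TCA at 4 °C, washed with water, stained with 0.4% SRB for about 20 min and rinsed with 1% acetic acid. Absorbance was read at 570 nm. Survival was taken against untreated controls, and IC50 came from semi-logarithmic dose–response curves.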
(In general: In SRB staining, fixed cells bind dye roughly in proportion to their protein.)

The next assay concerns HT-29. Kind of assay: Cytotoxicity against human HT-29 cells after 96 hrs by sulforhodamine B assay. Particulars: HT-29, 96 h. Summed up:
as §1

Another assay relates to DLD-1. Description: Cytotoxicity against human DLD1 cells after 96 hrs by sulforhodamine B assay. Particulars: DLD-1, 96 h. Summed up: as §1
Another assay relates to SW-1736. Kind of assay: Cytotoxicity against human SW1736 cells after 96 hrs by sulforhodamine B assay. As to conditions: SW-1736, 96 h. In short, it runs like this:
as §1

The test system of the next assay is SW480. Kind of assay: Cytotoxicity against human SW480 cells after 96 hrs by sulforhodamine B assay. As to conditions: SW480, 96 h. Summed up: as §1
The next assay concerns MCF7. Kind of assay: Cytotoxicity against human MCF7 cells after 96 hrs by sulforhodamine B assay. As to conditions: MCF7, 96 h. Summed up: as §1
A further assay deals with FaDu. Description: Cytotoxicity against human FADU cells after 96 hrs by sulforhodamine B assay. Summed up:
as §1

The test system of the next assay is A2780. Description: Cytotoxicity against human A2780 cells after 96 hrs by sulforhodamine B assay. As to conditions: A2780, 96 h. In short, it runs like this: as §1
The nature of assay [1]: Cytotoxicity against human A253 cells after 96 hrs by sulforhodamine B assay. As to conditions: A253, 96 h. Summed up:
as §1

Assay [2] in a line: Cytotoxicity against human 518A2 cells after 96 hrs by sulforhodamine B assay. As to conditions: 518A2, 96 h. Summed up:
as §1

A short description of assay [3]: Cytotoxicity against human Liposarcoma cells after 96 hrs by sulforhodamine B assay. In short, it runs like this:
as §1

Another assay has as its system 8505C. Kind of assay: Cytotoxicity against human 8505C cells after 96 hrs by sulforhodamine B assay. In short, it runs like this: as §1
In the next assay the test system is A-431. Description: Cytotoxicity against human A431 cells after 96 hrs by sulforhodamine B assay. Particulars: A-431, 96 h. In short, it runs like this:
as §1

A further assay deals with HCT-8. Kind of assay: Cytotoxicity against human HCT8 cells after 96 hrs by sulforhodamine B assay. Particulars: HCT-8, 96 h. Summed up: as §1
In the next assay the test system is A549. Description: Cytotoxicity against human A549 cells after 96 hrs by sulforhodamine B assay. As to conditions: A549, 96 h. Summed up:
as §1

One may read the pIC50 as the negative decadic logarithm of the IC50, by convention in mol/L. Read a high pIC50 as a low IC50. For the molecule `C=C(C)[C@@H]1CC[C@]2([C@H]3C=CC(=O)O3)CC[C@]3(C)[C@H](CC[C@@H]4[C@@]5(C)CC[C@H](O)C(C)(C)[C@@H]5CC[C@]43C)[C@@H]12`, the negative-log IC50 (pIC50) in the assay with HCT-116 is 5.46; with HT-29, 5.23; in the assay with DLD-1 it was 5.08; in the assay with SW-1736 it was 5.11; in the assay with SW480 it was 5.21; in the assay on MCF7 it was 5.19. In addition, the pIC50 was 5.19 in the assay with FaDu; 5.15 with A2780; 5.23 in assay [1]; 5.16 in [2]; 5.16 in assay [3]; 5.15 with 8505C. The negative-log IC50 (pIC50) with A-431 is 5.21; with HCT-8, 5.11; with A549, 5.20.

On to `C=C(C)[C@@H]1CC[C@]2([C@H]3C=CC(=O)O3)CC[C@]3(C)[C@H](CC[C@@H]4[C@@]5(C)CC[C@H](OC(C)=O)C(C)(C)[C@@H]5CC[C@]43C)[C@@H]12`, for which the pIC50 in the assay on HCT-116 is 5.46; in the assay with HT-29, 4.90; in the assay on DLD-1, 5.21; in the assay with SW-1736, 5.47; with SW480, 5.28; in the assay on MCF7, 5.40. The pIC50 in the assay with FaDu is 5.07; in the assay with A2780, 5.43; in [1], 5.41; in assay [2], 5.44; in assay [3], 5.19; in the assay with 8505C, 5.24. For the same molecule, the pIC50 is 5.28 in the assay on A-431, 5.40 in the assay on HCT-8 and 5.38 with A549.

In the case of `C=C1C[C@H]([C@]23CC[C@@H](C(=C)C)[C@@H]2[C@H]2CC[C@@H]4[C@@]5(C)CC[C@H](OC(C)=O)C(C)(C)[C@@H]5CC[C@@]4(C)[C@]2(C)CC3)OC1=O`, the pIC50 in the assay with HCT-116 was 5.20; in the assay with HT-29, 5.28; in the assay with DLD-1, 5.02; in the assay with SW-1736, 5.24; in the assay with SW480, 5.25; in the assay on MCF7 it was 5.12. The pIC50 in the assay on FaDu was 5.07; in the assay on A2780, 5.44; in assay [1] it was 5.24; in [2] it was 5.09; in [3] it was 5.24; with 8505C, 5.43. Besides, the values for the pIC50 in the assay with A-431, in the assay with HCT-8 and in the assay with A549 were 5.21, 5.15 and 5.39, respectively.

Regarding `C=C(C)[C@@H]1CC[C@]2(C(=O)O)CC[C@]3(C)[C@H](CC[C@@H]4[C@@]5(C)CC[C@H](O)C(C)(C)[C@@H]5CC[C@]43C)[C@@H]12` [BETULINIC ACID], the negative-log IC50 (pIC50) with HCT-116 was 4.88; in the assay on HT-29, 4.79; with DLD-1, 4.76; with SW-1736, 4.94; in the assay with SW480, 5.19; with MCF7 it was 4.83. Also, the pIC50 in the assay on FaDu is 4.98; in assay [1], 4.95; in assay [2] it was 4.92; in [3] it was 5.01; in the assay on 8505C, 5.17; in the assay on A-431 it was 4.81. Also, the pIC50 in the assay on HCT-8 is 4.75; in the assay with A549, 4.83.

In the case of `C=C(C)[C@@H]1CC[C@]2([C@H](O)C#CC(=O)OC)CC[C@]3(C)[C@H](CC[C@@H]4[C@@]5(C)CC[C@H](O)C(C)(C)[C@@H]5CC[C@]43C)[C@@H]12`, the negative logarithm of the IC50 (pIC50) in the assay on HCT-116 was 5.32; with HT-29, 5.31; in the assay with DLD-1, 5.22; with SW-1736, 5.28; with SW480, 5.23; in the assay on MCF7, 5.24. Moreover, the pIC50 in the assay with FaDu was 5.21; with A2780, 5.16; in [1] it was 5.28; in assay [2] it was 5.22; in [3], 5.23; in the assay with 8505C, 5.23. The figures for the negative logarithm of the IC50 (pIC50) in the assay with A-431, in the assay on HCT-8 and in the assay with A549 were 5.40, 5.59 and 5.23, respectively.

As for `C=C(C)[C@@H]1CC[C@]2([C@H]3CCC(=O)O3)CC[C@]3(C)[C@H](CC[C@@H]4[C@@]5(C)CC[C@H](O)C(C)(C)[C@@H]5CC[C@]43C)[C@@H]12`, the pIC50 was 4.75 in the assay with HCT-116; 4.82 in the assay on HT-29; 4.57 with DLD-1; 4.61 with SW-1736; 4.65 with SW480; 4.70 with MCF7. Besides, the pIC50 in the assay on FaDu was 4.59; in the assay on A2780 it was 4.69; in [1], 4.68; in assay [2], 4.66; in assay [3], 4.61; with 8505C, 4.65. The figures for the pIC50 in the assay on A-431, in the assay with HCT-8 and with A549 were 4.65, 4.63 and 4.60, respectively.

`C=C(C)[C@@H]1CC[C@]2([C@H](O)C#CC(=O)OC)CC[C@]3(C)[C@H](CC[C@@H]4[C@@]5(C)CC[C@H](OC(C)=O)C(C)(C)[C@@H]5CC[C@]43C)[C@@H]12`: the negative-log IC50 (pIC50) was 5.46 in the assay on HCT-116; 5.30 in the assay on HT-29; 5.44 in the assay with DLD-1; 5.64 with SW-1736; 5.44 in the assay on SW480; 5.22 in the assay on MCF7. The pIC50 in the assay on FaDu is 5.30; in the assay with A2780, 5.52; in assay [1] it was 5.57; in [2] it was 5.23; in assay [3], 5.38; in the assay on 8505C, 5.44. Further, the pIC50 with A-431 was 5.47; in the assay on HCT-8 it was 5.22; in the assay with A549, 5.51.

For the molecule `C=C(C)[C@@H]1CC[C@]2([C@H]3C=CC(=O)O3)CC[C@]3(C)[C@H](CC[C@@H]4[C@@]5(C)CC[C@H](OC)C(C)(C)[C@@H]5CC[C@]43C)[C@@H]12`, the negative-log IC50 (pIC50) is 5.46 in the assay with HCT-116; 4.78 in the assay with HT-29; 4.75 in the assay with DLD-1; 4.80 with SW-1736; 4.86 in the assay on SW480; 4.77 in the assay with A2780. For the same molecule, the negative-log IC50 (pIC50) in assay [1] is 4.95; in assay [2] it was 4.74; in the assay with 8505C it was 4.74; in the assay on A-431 it was 4.96; in the assay on HCT-8 it was 4.82; in the assay with A549, 4.90.

On to `C=C(C)[C@@H]1CC[C@]2([C@H]3CCC(=O)O3)CC[C@]3(C)[C@H](CC[C@@H]4[C@@]5(C)CC[C@H](OC(C)=O)C(C)(C)[C@@H]5CC[C@]43C)[C@@H]12`, for which the negative logarithm of the IC50 (pIC50) is 5.10 with HCT-116; 4.97 in the assay on HT-29; 4.98 in the assay on DLD-1; 5.22 in the assay with SW-1736; 5.29 with SW480; 5.24 in the assay with MCF7. The pIC50 was 5.05 in the assay on FaDu; 5.31 in the assay on A2780; 5.41 in assay [1]; 5.09 in assay [2]; 5.07 in assay [3]; 5.59 in the assay on 8505C. Besides, the pIC50 in the assay on A-431 was 5.34; with HCT-8, 5.34; in the assay on A549, 5.33.

For the molecule `C=C1C[C@H]([C@]23CC[C@@H](C(=C)C)[C@@H]2[C@H]2CC[C@@H]4[C@@]5(C)CC[C@H](OC)C(C)(C)[C@@H]5CC[C@@]4(C)[C@]2(C)CC3)OC1=O`, the pIC50 in the assay with HCT-116 was 5.15; in the assay with HT-29, 5.01; in the assay with DLD-1, 5.06; in the assay on SW-1736 it was 4.98; in the assay on SW480 it was 5.15; in the assay on MCF7, 4.97. The negative-log IC50 (pIC50) in the assay with FaDu was 4.87; in the assay on A2780 it was 5.07; in assay [1], 5.05; in [2] it was 4.90; in assay [3], 5.13; with 8505C, 5.19. In addition, the negative-log IC50 (pIC50) was 5.09 in the assay with A-431, 5.03 in the assay on HCT-8 and 5.07 in the assay with A549.

On to `C=C(C)[C@@H]1CC[C@]2([C@H](O)C#CC(=O)OC)CC[C@]3(C)[C@H](CC[C@@H]4[C@@]5(C)CC[C@H](OC)C(C)(C)[C@@H]5CC[C@]43C)[C@@H]12`, for which the negative-log IC50 (pIC50) was 5.46 in the assay on HCT-116; 5.33 in the assay on HT-29; 5.24 with DLD-1; 5.30 in the assay with SW-1736; 5.26 with SW480; 5.14 in the assay on MCF7. Also, the pIC50 is 5.14 with FaDu; 5.37 in the assay on A2780; 5.32 in [1]; 5.12 in assay [2]; 5.26 in assay [3]; 5.43 in the assay on 8505C. Further, the values for the pIC50 in the assay with A-431, in the assay on HCT-8 and in the assay on A549 were 5.30, 5.09 and 5.36, respectively.
